Test results taken from ChEMBL document CHEMBL4041481, “Linker-switch approach towards new ATP binding site inhibitors of DNA gyrase B” (Eur J Med Chem, 2017).

Experiments:
[1] = biological target: DNA gyrase subunit B (Escherichia coli) (UniProt P0AES6); assay: Inhibition of Escherichia coli DNA ATCC 25922 gyrase B assessed as residual activity at 100 uM using relaxed pNO1 DNA as substrate incubated for 30 mins and measured by sybrGOLD staining based fluorescence assay; conditions: Escherichia coli ATCC 25922
Method in brief: (§1)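 Gyrase supercoiling with 1.5 U enzyme and 0.75 µg relaxed pNO1 plasmid. 30 min at 37 °C, stopped with pH 5.0 TF buffer. Triplex capture on immobilized biotinylated oligonucleotide, 30 min at room temperature. Residual activity at 100 µM; 1% DMSO negative control.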

DNA gyrase subunit B [2] = biological target: T1, DNA gyrase subunit B (Escherichia coli, UniProt P0AES6); assay: Inhibition of Escherichia coli ATCC 25922 DNA gyrase B using relaxed pNO1 DNA as substrate incubated for 30 mins and measured by sybrGOLD staining based fluorescence assay
[3] = biological target: DNA gyrase subunit B (Staphylococcus aureus) (UniProt P0A0K8); assay: Inhibition of Staphylococcus aureus DNA gyrase B assessed as residual activity at 100 uM using relaxed pNO1 DNA as substrate incubated for 30 mins and measured by sybrGOLD staining based fluorescence assay
Method in brief: as §1, with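 “temperature. Washed, SybrGOLD-stained, fluorescence 485/535 nm.” for “temperature.”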

DNA gyrase subunit B [4] = biological target: T1, DNA gyrase subunit B; assay: Binding affinity to Escherichia coli ATCC 25922 DNA gyrase B by surface plasmon resonance assay
Method in brief: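 Running buffer: 10 mM Hepes, 150 mM NaCl, 3 mM EDTA, 0.005% P20, pH 7.4, plus 1% DMSO. Injections at 30 µL/min for 90 s, 120 s dissociation. At least eight concentrations, three parallel titrations. Kd from 1:1 steady-state fit of responses 5 s before injection end.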

[5] = Inhibition of Escherichia coli DNA gyrase using relaxed pBR322 DNA as substrate after 3 hrs by agarose electrophoresis
[6] = Inhibition of Staphylococcus aureus DNA gyrase using relaxed pBR322 DNA as substrate after 3 hrs by agarose electrophoresis
DNA gyrase subunit B [7] = biological target: DNA gyrase subunit B (Staphylococcus aureus, UniProt P0A0K8); assay: Inhibition of Staphylococcus aureus DNA gyrase B using relaxed pNO1 DNA as substrate incubated for 30 mins and measured by sybrGOLD staining based fluorescence assay

Row | Activity [1] [%] | IC50 (DNA gyrase subunit B [2]) [µM] | Structure (SMILES) | also measured
1 | 100 | – | COC(=O)CCNC(=O)[C@H]1CC[C@H](NC(=O)c2cc(Br)c(Br)[nH]2)CC1 | –
2 | 100 | – | COC(=O)CCNC(=O)[C@H]1CC[C@@H](NC(=O)c2cc(Br)c(Br)[nH]2)CC1 | –
3 | 100 | – | O=C(O)c1ccc(C(=O)N2CCC(NC(=O)c3cc4ccccc4[nH]3)CC2)cc1 | –
4 | 100 | – | Nc1ncc(C(=O)N2CCN(C(=O)c3cccnc3)CC2)[nH]1 | –
5 | 100 | – | O=C(O)CCC(=O)N1CCC(NC(=O)c2cc3ccccc3[nH]2)CC1 | –
6 | – | 100 | O=C(O)CC(=O)N1CCC(NC(=O)c2cc3ccccc3[nH]2)CC1 | –
7 | 100 | – | COC(=O)CNC(=O)[C@H]1CC[C@H](NC(=O)c2cc(Br)c(Br)[nH]2)CC1 | –
8 | 100 | – | C=CCN(C(=O)c1cc2ccccc2[nH]1)C1CCN(C(=O)CCC(=O)OC)CC1 | –
9 | – | 20.9 | COC(=O)CCC(=O)N1CCC(NC(=O)c2cc(Br)c(Br)[nH]2)CC1 | –
10 | 78 | – | COC(=O)CC(=O)N1CCN(C(=O)c2cc(Br)c(Br)[nH]2)CC1 | –
11 | 100 | – | O=C(O)CCC(=O)N1CCC(NC(=O)c2ccc[nH]2)CC1 | –
12 | 100 | – | Nc1ncc(C(=O)N2CCN(C(=O)c3ccc[nH]3)CC2)[nH]1 | –
13 | – | 13.7 | COC(=O)CC(=O)N1CCC(NC(=O)c2cc(Br)c(Br)[nH]2)CC1 | –
14 | – | 8.08 | O=C(NC1CCN(C(=O)c2ccc(O)c(O)c2)CC1)c1cc(Cl)c(Cl)[nH]1 | –
15 | – | 10.8 | O=C(O)CC(=O)N1CCC(NC(=O)c2cc(Br)c(Br)[nH]2)CC1 | Activity [3]: 80%
16 | 100 | – | COC(=O)CNC(=O)[C@H]1CC[C@H](CNC(=O)c2cc(Br)c(Br)[nH]2)CC1 | –
17 | 100 | – | N#Cc1ccc(C(=O)N2CCC(NC(=O)c3cc(Br)c(Br)[nH]3)CC2)cc1 | –
18 | 100 | – | COC(=O)CCC(=O)N1CCC(N(Cc2ccccc2)C(=O)c2cc(Br)c(Br)[nH]2)CC1 | –
19 | – | 0.48 | Cc1[nH]c(C(=O)NC2CCN(C(=O)CCC(=O)O)CC2)c(Cl)c1Cl | –

Row | Activity [1] [%] | IC50 (DNA gyrase subunit B [2]) [µM] | Structure (SMILES) | also measured
20 | 100 | – | Nc1ncc(C(=O)N2CCN(C(=O)[C@@H]3CCCN3)CC2)[nH]1 | –
21 | 100 | – | COC(=O)CC(=O)N1CCC(NC(=O)c2cc3ccccc3[nH]2)CC1 | –
22 | 100 | – | Nc1ncc(C(=O)N2CCN(C(=O)c3c[nH]c4ccccc34)CC2)[nH]1 | –
23 | – | 20 | COC(=O)CCC(=O)N1CCC(NC(=O)c2[nH]c(C)c(Cl)c2Cl)CC1 | –
24 | 100 | – | COC(=O)CCC(=O)N1CCC(NC(=O)c2ccc[nH]2)CC1 | –
25 | 100 | – | COC(=O)c1ccc(CN2CCC(NC(=O)c3cc(Br)c(Br)[nH]3)CC2)cc1 | –
26 | – | 49.5 | O=C(O)c1cccc(CN2CCC(NC(=O)c3cc(Br)c(Br)[nH]3)CC2)c1 | Kd (DNA gyrase subunit B [4]): 11.2 µM; Activity [3]: 100%
27 | 100 | – | O=C(O)CCNC(=O)[C@H]1CC[C@H](CNC(=O)c2cc(Br)c(Br)[nH]2)CC1 | –
28 | 100 | – | O=C(O)CNC(=O)[C@H]1CC[C@@H](NC(=O)c2cc(Br)c(Br)[nH]2)CC1 | –
29 | – | 15.1 | O=C(O)CNC(=O)[C@H]1CC[C@H](NC(=O)c2cc(Br)c(Br)[nH]2)CC1 | –
30 | – | 11.2 | COC(=O)CCCC(=O)N1CCC(NC(=O)c2cc(Br)c(Br)[nH]2)CC1 | –
31 | – | 480 | COC(=O)c1ccc(C(=O)N2CCC(NC(=O)c3cc(Br)c(Br)[nH]3)CC2)cc1 | –
32 | 100 | – | COC(=O)CCC(=O)N1CCC(N(Cc2ccccc2)C(=O)c2cc3ccccc3[nH]2)CC1 | –
33 | – | 14.9 | O=C(O)c1ccc(C(=O)N2CCC(NC(=O)c3cc(Br)c(Br)[nH]3)CC2)cc1 | Kd (DNA gyrase subunit B [4]): 256 µM; Activity [3]: 84%
34 | – | 150 | O=C(NC1CCN(C(=O)c2ccc(O)c(O)c2)CC1)c1cc2ccccc2[nH]1 | –
35 | – | – | CO[C@@H]1[C@@H](OC(N)=O)[C@@H](O)[C@H](Oc2ccc3c(O)c(NC(=O)c4ccc(O)c(CC=C(C)C)c4)c(=O)oc3c2C)OC1(C)C [NOVOBIOCIN] | IC50 [5]: 0.08 µM; IC50 [6]: 0.01 µM
36 | 100 | – | COC(=O)CCNC(=O)[C@H]1CC[C@H](CNC(=O)c2cc(Br)c(Br)[nH]2)CC1 | –
37 | 100 | – | O=C(O)CCC(=O)N1CCC(N(Cc2ccccc2)C(=O)c2cc3ccccc3[nH]2)CC1 | –
38 | 100 | – | COC(=O)c1cccc(CN2CCC(NC(=O)c3cc(Br)c(Br)[nH]3)CC2)c1 | –

Row | Activity [1] [%] | IC50 (DNA gyrase subunit B [2]) [µM] | Structure (SMILES) | also measured
39 | 88 | – | COC(=O)c1ccc(C(=O)N2CCC(NC(=O)c3cc4ccccc4[nH]3)CC2)cc1 | –
40 | – | 1080 | O=C(O)CC(=O)N1CCN(C(=O)c2cc(Br)c(Br)[nH]2)CC1 | IC50 (DNA gyrase subunit B [7]): Not Active
41 | – | 49.2 | O=C(O)C(=O)N1CCC(NC(=O)c2cc(Br)c(Br)[nH]2)CC1 | –
42 | – | 1.55 | O=C(O)CCC(=O)N1CCC(NC(=O)c2cc(Br)c(Br)[nH]2)CC1 | Kd (DNA gyrase subunit B [4]): 12.6 µM; IC50 (DNA gyrase subunit B [7]; read-out: IC50): 93.8 µM
43 | 100 | – | COC(=O)CCC(=O)N1CCC(NC(=O)c2cc3ccccc3[nH]2)CC1 | –
44 | 100 | – | O=C(O)CCNC(=O)[C@H]1CC[C@H](NC(=O)c2cc(Br)c(Br)[nH]2)CC1 | –
45 | 100 | – | C=CCN(C(=O)c1cc2ccccc2[nH]1)C1CCN(C(=O)CCC(=O)O)CC1 | –
46 | 29 | – | C=CCN(C(=O)c1cc(Br)c(Br)[nH]1)C1CCN(C(=O)CCC(=O)O)CC1 | –
47 | – | 100 | O=C(O)CCNC(=O)[C@H]1CC[C@@H](NC(=O)c2cc(Br)c(Br)[nH]2)CC1 | –
48 | – | 3.18 | O=C(O)CCCC(=O)N1CCC(NC(=O)c2cc(Br)c(Br)[nH]2)CC1 | Activity [3]: 71%
49 | – | 2.84 | O=C(NC1CCN(C(=O)c2ccc(O)c(O)c2)CC1)c1cc(Br)c(Br)[nH]1 | –
50 | 36 | – | C=CCN(C(=O)c1cc(Br)c(Br)[nH]1)C1CCN(C(=O)CCC(=O)OC)CC1 | –
51 | 100 | – | COC(=O)CNC(=O)[C@H]1CC[C@@H](NC(=O)c2cc(Br)c(Br)[nH]2)CC1 | –
52 | – | 49.5 | O=C(O)CCC(=O)N1CCC(N(Cc2ccccc2)C(=O)c2cc(Br)c(Br)[nH]2)CC1 | Kd (DNA gyrase subunit B [4]): 11.2 µM
53 | 100 | – | Nc1ncc(C(=O)N2CCN(Cc3ccc[nH]3)CC2)[nH]1 | –
54 | – | 63.1 | O=C(O)c1ccc(CN2CCC(NC(=O)c3cc(Br)c(Br)[nH]3)CC2)cc1 | Activity [3]: 100%
55 | 100 | – | CC(C)(C)OC(=O)N1CCC(NC(=O)c2cc3ccccc3[nH]2)CC1 | –
56 | – | > 50 | CC(C)(C)OC(=O)N1CCC(NC(=O)c2cc(Br)c(Br)[nH]2)CC1 | –
57 | – | 4.35 | CCOC(=O)C(=O)N1CCC(NC(=O)c2cc(Br)c(Br)[nH]2)CC1 | Activity [3]: 74%
